The results in this text go back to ChEMBL document CHEMBL2093137, “WHO-TDR NTD Screening”.

Each structure is given as a SMILES string. In brackets after ≈: the same amount, converted by molar mass.

Data set [1] has as its system Onchocerca lienalis. Nature of the data set: WHO-TDR: Onchocerciasis. In kind it is functional. More on the design: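 at 12.5 µM on microfilariae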. The procedure, abridged:
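A diverse library of 10,000 compounds from Life Chemicals, filtered for drug-likeness and reactive groups, was screened against whole microfilariae of Onchocerca ochengi or Onchocerca lienalis. These animal pathogens served as stand-ins for the human parasite. Activity is given as percent inhibition and as IC50.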

Data set [2] has as its system Schistosoma mansoni. Put plainly: WHO-TDR: Schistosomiasis. Type of data set: functional. Details: concentration or dose not given beside the values. The procedure, abridged: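 A diverse library of 10,000 compounds from Life Chemicals, filtered for drug-likeness and reactive groups, was screened against whole larval and/or adult Schistosoma mansoni worms of the Puerto Rican strain. Previously published standard procedures were followed, with a reference drug as positive control. Activity is given as percent inhibition and as IC50.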

Data set [3] has as its system Leishmania infantum. Nature of the data set: WHO-TDR: Leishmaniasis. Type of data set: functional, organism-based, Mus musculus. To be noted: Macrophage. The procedure, abridged:
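Whole-organism screen of a 10,000-compound diverse library from Life Chemicals, filtered for drug-likeness and reactive groups, against intracellular amastigotes of Leishmania infantum MHOM/MA(BE)/67 in murine peritoneal macrophage host cells. The assay followed previously published standard procedures, with a reference drug as positive control. Antiparasitic potency is reported as IC50.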

Data set [4] in a line: WHO-TDR: Cytotoxicity. In kind it is toxicity, cell-based. To be noted: human, MRC5 cells.
Data set [5] relates to Trypanosoma brucei brucei. Nature of the data set: WHO-TDR: Human African Trypanosomiasis (HAT). Type of data set: functional, organism-based. To be noted: Squib-427. Summed up: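 Whole-organism screen of a 10,000-compound diverse library from Life Chemicals, filtered for drug-likeness and reactive groups, against bloodstream forms of Trypanosoma brucei Squib 427 strain. The assay followed previously published standard procedures, with reference drugs as positive controls. Antiparasitic potency is reported as IC50.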

The test system of data set [6] is Trypanosoma cruzi. Put plainly: WHO-TDR: Chagas disease. Type of data set: functional, organism-based, Homo sapiens. To be noted: MRC5. Summed up: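 Intracellular amastigotes of the Trypanosoma cruzi Tulahuen CL2 beta-galactosidase strain, grown in MRC-5SV2 human lung fibroblast host cells, were tested in a whole-organism screen. The compounds came from a 10,000-member diverse Life Chemicals library that had been filtered for drug-likeness and reactive groups. Previously published standard procedures were followed, with a reference drug as positive control, and potency is reported as IC50.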

The subject of data set [7] is Plasmodium falciparum K1. Put plainly: WHO-TDR: Malaria. To be noted: Erythrocyte. Type of data set: functional, organism-based, Homo sapiens. Summed up: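 Whole-organism screen of a 10,000-compound diverse library from Life Chemicals, filtered for drug-likeness and reactive groups, against intra-erythrocytic Plasmodium falciparum K1 strain in human red blood cells. The assay followed previously published standard procedures, with a reference drug as positive control. Antiplasmodial potency is reported as IC50.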

As a reminder, the % Inhibition is the relative decrease from the control value, in per cent. By IC50 is commonly meant the concentration needed to halve the response being measured. Turning to `CC(Sc1ccc2nnc(CCNC(=O)c3ccccc3)n2n1)c1ccccc1` (configuration not stated), the figures for the “% Inhibition” value in data set [1] and in data set [2] were 0% and 66.7%, respectively. Moreover, the IC50 in data set [3] is 0.392 µg/mL (≈ 0.971 µM); in data set [4], over 12.1 µg/mL; in data set [5], 3.3 µg/mL (≈ 8.17 µM); in data set [6], 5.24 µg/mL (≈ 13 µM); in data set [7], 3.16 µg/mL (≈ 7.83 µM).
With `O=C(Cc1ccc(Cl)cc1)Nc1cccc(-c2nc3cccnc3s2)c1`, the “% Inhibition” value in data set [1] stood at 66.7%; in data set [2], 58.3%. The IC50 in data set [3] was 0.369 µg/mL (≈ 0.971 µM); in data set [4], over 11.4 µg/mL; in data set [5] it was over 11.4 µg/mL; in data set [6], over 11.4 µg/mL; in data set [7] it was over 11.4 µg/mL.
For the compound `O=S(=O)(NCC(c1cccnc1)N1CCN(Cc2ccccc2)CC1)c1ccc(Cl)cc1` (configuration not stated), the “% Inhibition” value in data set [1] and in data set [2] was 0% throughout. Besides, the IC50 in data set [3] is over 14.1 µg/mL; in data set [4] it was over 14.1 µg/mL; in data set [5], over 14.1 µg/mL; in data set [6], 0.633 µg/mL (≈ 1.34 µM); in data set [7], 2.18 µg/mL (≈ 4.63 µM).
Consider `Cc1cccc2sc(N(CCCN(C)C)C(=O)c3ccccc3Br)nc12`, for which the figures for the “% Inhibition” value in data set [1] and in data set [2] were 0% and 33.3%, respectively. Besides, the 50% inhibitory concentration (IC50) in data set [3] came out at 4.55 µg/mL (≈ 10.5 µM); in data set [4], 3.97 µg/mL (≈ 9.18 µM); in data set [5], 0.45 µg/mL (≈ 1.04 µM); in data set [6], 4.76 µg/mL (≈ 11 µM); in data set [7] it was 0.653 µg/mL (≈ 1.51 µM).
Regarding `COc1ccc(S(=O)(=O)NCC(c2cccnc2)N2CCN(Cc3ccccc3)CC2)cc1C` (configuration not stated), the “% Inhibition” value in data set [1] and in data set [2] was 0% each time. The 50% inhibitory concentration (IC50) was 7.47 µg/mL (≈ 15.5 µM) in data set [3]; over 14.4 µg/mL in data set [4]; 5.04 µg/mL (≈ 10.5 µM) in data set [5]; 0.835 µg/mL (≈ 1.74 µM) in data set [6]; 1.81 µg/mL (≈ 3.78 µM) in data set [7].
Consider `CN(CC1CCCO1)S(=O)(=O)c1ccc(C(=O)Nc2nc3c(s2)CSc2ccccc2-3)cc1` (configuration not stated), for which the results for the “% Inhibition” value in data set [1] and in data set [2] were 13.3% and 41.7%, respectively. Further, the half-inhibitory concentration (IC50) in data set [3] is 4.87 µg/mL (≈ 9.71 µM); in data set [4], 3 µg/mL (≈ 5.99 µM); in data set [5] it was 0.487 µg/mL (≈ 0.971 µM); in data set [6], 0.521 µg/mL (≈ 1.04 µM); in data set [7] it was over 9.73 µg/mL.
With `CCN(CC)c1cc(C)nc(Nc2ccc(NS(=O)(=O)c3ccc(C)cc3C)cc2)n1`, the “% Inhibition” value in data set [1] is -1%; in data set [2], 100%. Also, the IC50 in data set [3] was 4.27 µg/mL (≈ 9.71 µM); in data set [4], 1.51 µg/mL (≈ 3.43 µM); in data set [5] it was 0.429 µg/mL (≈ 0.976 µM); in data set [6], 0.324 µg/mL (≈ 0.737 µM); in data set [7] it was 0.357 µg/mL (≈ 0.812 µM).
Turning to `COc1ccc(CCNC(=O)CSc2nnc(NC(=O)c3cc(Cl)ccc3Cl)s2)cc1OC`, the “% Inhibition” value was determined as 13.3% in data set [1] and 8.3% in data set [2]. Further, the IC50 came to 4.54 µg/mL (≈ 8.61 µM) in data set [3]; 0.526 µg/mL (≈ 0.997 µM) in data set [4]; 0.352 µg/mL (≈ 0.668 µM) in data set [5]; 0.239 µg/mL (≈ 0.452 µM) in data set [6]; 0.398 µg/mL (≈ 0.755 µM) in data set [7].
As for `Cc1csc(NC(=O)CSc2nnc(NC(=O)c3ccco3)s2)n1`, the “% Inhibition” value in data set [1] and in data set [2] was 0% throughout. Moreover, the IC50 in data set [3] is 4.74 µg/mL (≈ 12.4 µM); in data set [4], 5.73 µg/mL (≈ 15 µM); in data set [5] it was 4.74 µg/mL (≈ 12.4 µM); in data set [6], 5.1 µg/mL (≈ 13.4 µM); in data set [7], 1.14 µg/mL (≈ 3 µM).
With `CCOC(=O)CNC(=O)CSc1nnc(NC(=O)c2ccccc2Cl)s1`, the results for the “% Inhibition” value in data set [1] and in data set [2] were 13.3% and 0%, respectively. Also, the half-maximal inhibitory concentration (IC50) came to 4.16 µg/mL (≈ 10 µM) in data set [3]; 3.81 µg/mL (≈ 9.19 µM) in data set [4]; 0.237 µg/mL (≈ 0.572 µM) in data set [5]; 4.41 µg/mL (≈ 10.6 µM) in data set [6]; 0.848 µg/mL (≈ 2.04 µM) in data set [7].
Take `C=CCn1/c(=N/C(=O)c2ccccc2I)sc2cc(S(C)(=O)=O)ccc21`: the “% Inhibition” value in data set [1] is given as 20%; in data set [2], 100%. Besides, the IC50 in data set [3], in data set [4], in data set [5], in data set [6] and in data set [7] was over 15 µg/mL each time.
